In ChEMBL document CHEMBL1143257, “Structure-activity relationships of novel HIV-1 protease inhibitors containing the 3-amino-2-chlorobenzoyl-allophenylnorstatine structure” (Bioorg Med Chem, 2008):
pEC50, pKi: −log10 of the molar value. Each block holds one molecule with its values, some of them ahead of it.

Key:
[1] = test system: Human immunodeficiency virus 1; experiment: Antiviral activity against HIV1 3B; format: functional, organism-based; conditions: Human immunodeficiency virus 1, 3B
[2] = test system: Human immunodeficiency virus 1; experiment: Antiviral activity against HIV1 3B in presence of 50% human serum; format: functional, organism-based; conditions: Human immunodeficiency virus 1, 3B
[3] = test system: Human immunodeficiency virus 1; experiment: Antiviral activity against wild type HIV1; format: functional, organism-based
[4] = test system: Human immunodeficiency virus 1; experiment: Antiviral activity against HIV1 mutant strain 1; format: functional, organism-based
Method in brief: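 PhenoSense phenotypic susceptibility assay on multi-drug-resistant clinical HIV-1 protease variant strains, run in parallel with a wild-type reference. EC50 read in µM. Fold change is mutant EC50 divided by wild-type EC50.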

[5] = test system: Human immunodeficiency virus 1; experiment: Antiviral activity against HIV1 mutant strain 2; format: functional, organism-based
Method in brief: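 PhenoSense phenotypic assay. Strain 2 protease carries L10I, G16A, K45V, F53L, I54V, K55N, D60E, L63P, A71V, I72K, V77I, V82F, I84V, L90M, I93L. EC50 in µM. Fold change is versus the wild-type EC50.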

[6] = test system: Human immunodeficiency virus 1; experiment: Antiviral activity against HIV1 mutant strain 3; format: functional, organism-based
[7] = test system: Human immunodeficiency virus 1; experiment: Antiviral activity against HIV1 mutant strain 4; format: functional, organism-based
[8] = test system: Human immunodeficiency virus 1; experiment: Antiviral activity against HIV1 mutant strain 5; format: functional, organism-based
[9] = test system: Human immunodeficiency virus 1; experiment: Antiviral activity against HIV1 mutant strain 6; format: functional, organism-based
[10] = test system: Human immunodeficiency virus 1; experiment: Antiviral activity against HIV1 mutant strain 7; format: functional, organism-based
Method in brief: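 PhenoSense phenotypic assay. Strain 7 protease mutations include T4A, L10I, K20R, L23I, L33F, E35D, M36I, K43T, M46L. EC50 in µM. Fold change is versus the wild-type EC50.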

[11] = Metabolic stability in human liver microsomes assessed as compound remaining at 5 uM in presence of NADPH by RP-HPLC; format: ADME, Microsome; conditions: read-out: Stability
Method in brief: (§1)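 Test drug at 5 µM incubated with liver microsomes (0.5 mg/ml) plus cofactor (1 mM NADPH or 5 mM UDPGA) at 37 °C for 30 min. Residual drug measured by RP-HPLC. Values are the mean percent remaining of duplicates.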

[12] = Metabolic stability in human liver microsomes assessed as compound remaining at 5 uM in presence of UDPGA by RP-HPLC; format: ADME, Microsome; conditions: read-out: Stability; method in brief: as §1
Protease = Protease (Human immunodeficiency virus 1, UniProt Q9YQ12); experiment: Inhibition of HIV1 protease
Sequence of Protease (Q9YQ12 whole entry): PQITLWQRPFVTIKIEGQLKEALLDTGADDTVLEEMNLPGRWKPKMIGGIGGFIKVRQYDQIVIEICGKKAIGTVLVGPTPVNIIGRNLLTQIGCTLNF

SMILES: CC(C)c1nc(CN(C)C(=O)N[C@H](C(=O)N[C@@H](Cc2ccccc2)C[C@H](O)[C@H](Cc2ccccc2)NC(=O)OCc2cncs2)C(C)C)cs1 [RITONAVIR]
- pEC50 [1]: 8.70
- pEC50 [2]: 7.39
- pEC50 [3]: 7.80
- pEC50 [4]: 5.76
- pEC50 [5]: < 5.52
- pEC50 [6]: < 5.52
- pEC50 [7]: 6.00
- pEC50 [8]: < 5.52
- pEC50 [9]: < 5.52
- pEC50 [10]: < 5.52

SMILES: CC(C)(C)NC(=O)[C@@H]1CN(Cc2cccnc2)CCN1C[C@@H](O)C[C@@H](Cc1ccccc1)C(=O)N[C@H]1c2ccccc2C[C@H]1O
- pEC50 [1]: 7.64
- pEC50 [2]: 7.06
- pEC50 [3]: 8.12
- pEC50 [4]: 6.40
- pEC50 [5]: 6.33
- pEC50 [6]: 6.12
- pEC50 [7]: 6.95
- pEC50 [8]: < 5.82
- pEC50 [9]: 6.09
- pEC50 [10]: 6.84

SMILES: Cc1ccccc1CNC(=O)[C@H]1N(C(=O)[C@@H](O)[C@H](Cc2ccccc2)NC(=O)c2cccc(N)c2Cl)CSC1(C)C
- pEC50 [1]: 7.11
- pEC50 [2]: 6.78
- remaining at 5 µM [11]: 46%
- remaining at 5 µM [12]: > 95%
- pKi (Protease): 9.45

SMILES: CCOc1ccc(C[C@H](NC(=O)c2cccc(N)c2Cl)[C@H](O)C(=O)N2CCC(C)(C)[C@H]2C(=O)NCc2c(C)cccc2C)cc1
- pEC50 [1]: 7.20
- pEC50 [2]: 6.57
- remaining at 5 µM [11]: 53%
- remaining at 5 µM [12]: > 95%
- pKi (Protease): 9.06

More lines, in order of rising pEC50 [1], values ahead:

- pEC50 [1]: 7.62
- pEC50 [2]: 7.85
- remaining at 5 µM [11]: 58%
- remaining at 5 µM [12]: > 95%
- pKi (Protease): 9.86
SMILES: COc1ccc(C[C@H](NC(=O)c2cccc(N)c2Cl)[C@H](O)C(=O)N2CSC(C)(C)[C@H]2C(=O)NCc2c(C)cccc2C)cc1

- pEC50 [1]: 7.68
- pEC50 [2]: 6.86
- remaining at 5 µM [11]: 66%
- remaining at 5 µM [12]: 93%
- pKi (Protease): 9.59
SMILES: COc1cccc(C[C@H](NC(=O)c2cccc(N)c2Cl)[C@H](O)C(=O)N2CSC(C)(C)[C@H]2C(=O)NCc2ccccc2C)c1

- pEC50 [1]: 7.70
- pEC50 [2]: 7.18
- remaining at 5 µM [11]: 54%
- remaining at 5 µM [12]: > 95%
- pKi (Protease): 9.82
SMILES: CCOc1ccc(C[C@H](NC(=O)c2cccc(N)c2Cl)[C@H](O)C(=O)N2CSC(C)(C)[C@H]2C(=O)NCc2c(C)cccc2C)cc1

- pEC50 [1]: 7.77
- pEC50 [2]: 7.70
- remaining at 5 µM [11]: 53%
- remaining at 5 µM [12]: > 95%
- pKi (Protease): 10.15
SMILES: Cc1cccc(C)c1CNC(=O)[C@H]1N(C(=O)[C@@H](O)[C@H](Cc2ccc3c(c2)OCO3)NC(=O)c2cccc(N)c2Cl)CSC1(C)C

- pEC50 [1]: 8.22
- pEC50 [2]: 7.46
- remaining at 5 µM [11]: 65%
- remaining at 5 µM [12]: 89%
- pKi (Protease): 9.51
SMILES: CCOc1ccc(C[C@H](NC(=O)c2cccc(N)c2Cl)[C@H](O)C(=O)N2CSC(C)(C)[C@H]2C(=O)NCc2ccccc2C)cc1
